“And” between values parts separate entries of the source, which are not always exact repeats. Identical values can stand only once. Marks after values point to notes of the source that are not given here. One block for each compound: values may come before it.
Experiments:
Type in all cases: in vitro ADME
UGT2B17 = molecular target: T1, UGT2B17 (Homo sapiens, UniProt O75795); test: Screening of recombinant UGT2B17 for glucuronidation activity; settings: 250 μM substrate, 5 μg protein, 60 min, 37 °C
T1 sequence (O75795 24-530): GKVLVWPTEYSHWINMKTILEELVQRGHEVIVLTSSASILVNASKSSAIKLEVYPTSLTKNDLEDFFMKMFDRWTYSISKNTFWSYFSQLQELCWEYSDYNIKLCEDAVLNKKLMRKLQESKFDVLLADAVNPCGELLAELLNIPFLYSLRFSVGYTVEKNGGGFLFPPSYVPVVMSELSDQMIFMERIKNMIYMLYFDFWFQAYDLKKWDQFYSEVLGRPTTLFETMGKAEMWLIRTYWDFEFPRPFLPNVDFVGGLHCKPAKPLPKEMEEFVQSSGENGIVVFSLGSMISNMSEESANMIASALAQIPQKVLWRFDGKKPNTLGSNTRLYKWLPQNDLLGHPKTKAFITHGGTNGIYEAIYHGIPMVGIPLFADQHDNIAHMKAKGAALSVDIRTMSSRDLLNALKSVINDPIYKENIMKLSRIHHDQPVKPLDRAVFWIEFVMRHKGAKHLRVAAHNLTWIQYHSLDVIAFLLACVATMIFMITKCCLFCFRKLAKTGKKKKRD
In short: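 UGT1A1, 1A3, 1A4 and 1A6–1A10 were His-tagged and expressed in baculovirus-infected Sf9 cells; UGT2B4, 2B7, 2B15 and 2B17 were commercial membranes run per supplier protocol. 5 μg membrane protein with 250 μM substrate, 2 mM UDP-GlcUA, Tris–HCl pH 7.4, MgCl2, saccharolactone, 2% DMSO; 37 °C, 60 min; no-substrate controls. Products measured by HPLC-UV/vis; β-glucuronidase hydrolysis separated O- from carboxyl glucuronides.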

UGT1A8 = molecular target: T2, UGT1A8 (Homo sapiens, UniProt Q9HAW9); test: Steady state kinetics of glucuronidation by recombinant UGT1A8
T2 sequence (Q9HAW9 26-530): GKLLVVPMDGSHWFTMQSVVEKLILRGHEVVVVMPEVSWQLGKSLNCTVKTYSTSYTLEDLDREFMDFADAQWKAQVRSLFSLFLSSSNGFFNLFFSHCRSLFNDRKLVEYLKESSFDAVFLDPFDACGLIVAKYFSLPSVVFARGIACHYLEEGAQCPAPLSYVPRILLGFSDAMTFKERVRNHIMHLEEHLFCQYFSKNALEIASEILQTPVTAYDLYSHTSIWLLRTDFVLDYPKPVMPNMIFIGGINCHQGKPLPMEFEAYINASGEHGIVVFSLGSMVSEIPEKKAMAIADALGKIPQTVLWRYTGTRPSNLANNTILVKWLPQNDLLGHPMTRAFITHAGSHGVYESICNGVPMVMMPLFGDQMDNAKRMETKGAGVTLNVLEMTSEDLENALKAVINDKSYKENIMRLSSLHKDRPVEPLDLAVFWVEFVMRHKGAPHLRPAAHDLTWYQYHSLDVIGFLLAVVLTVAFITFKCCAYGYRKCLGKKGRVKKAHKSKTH

[1] = Glucuronidation by human intestinal microsomes; settings: 0.25 mM substrate, 60 min
In short: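 Microsomes from individual human livers (10 donors), a pooled liver sample and hepatosomes, or from intestines (13 donors). Substrate dried from ethanol, redissolved in DMSO and sonicated. Incubated 37 °C, 60 min; ethanol stop, centrifuged. Glucuronides measured by reversed-phase HPLC-UV; nmol/mg/min, median and range.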

UGT1A1 = molecular target: T3, UGT1A1 (Homo sapiens, UniProt P22309); test: Steady state kinetics of glucuronidation by recombinant UGT1A1
T3 sequence (P22309 26-533): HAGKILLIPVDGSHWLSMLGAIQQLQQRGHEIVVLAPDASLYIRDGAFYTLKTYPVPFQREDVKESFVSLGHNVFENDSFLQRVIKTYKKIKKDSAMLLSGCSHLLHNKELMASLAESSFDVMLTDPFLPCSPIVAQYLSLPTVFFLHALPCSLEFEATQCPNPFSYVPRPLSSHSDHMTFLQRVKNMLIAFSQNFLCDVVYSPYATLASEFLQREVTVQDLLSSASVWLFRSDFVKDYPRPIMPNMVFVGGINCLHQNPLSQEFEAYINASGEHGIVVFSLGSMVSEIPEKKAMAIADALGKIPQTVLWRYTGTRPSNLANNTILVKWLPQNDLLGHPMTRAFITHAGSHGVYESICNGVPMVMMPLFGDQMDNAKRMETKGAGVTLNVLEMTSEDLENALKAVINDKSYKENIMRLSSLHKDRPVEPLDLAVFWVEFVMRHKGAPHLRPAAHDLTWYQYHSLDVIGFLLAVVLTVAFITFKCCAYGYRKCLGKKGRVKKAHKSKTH

UGT1A9 = molecular target: T4, UGT1A9 (Homo sapiens, UniProt O60656); test: Steady state kinetics of glucuronidation by recombinant UGT1A9
T4 sequence (O60656 26-530): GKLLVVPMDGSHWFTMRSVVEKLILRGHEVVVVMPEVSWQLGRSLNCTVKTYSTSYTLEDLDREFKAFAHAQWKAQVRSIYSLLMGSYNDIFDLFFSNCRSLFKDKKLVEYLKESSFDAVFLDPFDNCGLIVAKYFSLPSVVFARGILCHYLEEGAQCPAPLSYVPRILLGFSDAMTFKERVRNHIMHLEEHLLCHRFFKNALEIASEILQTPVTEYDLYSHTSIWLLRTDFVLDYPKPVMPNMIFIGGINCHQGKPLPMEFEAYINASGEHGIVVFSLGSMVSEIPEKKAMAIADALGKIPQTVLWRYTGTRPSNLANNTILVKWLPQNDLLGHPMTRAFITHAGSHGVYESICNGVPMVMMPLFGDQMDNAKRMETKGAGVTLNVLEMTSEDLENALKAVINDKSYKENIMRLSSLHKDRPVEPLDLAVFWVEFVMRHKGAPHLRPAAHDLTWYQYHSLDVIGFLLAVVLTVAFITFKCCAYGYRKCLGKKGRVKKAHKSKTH

glucuronidation activity (glucuronide formed) (UGT2B17): No activity
SMILES: COc1cc(/C=C/c2cc([N+](=O)[O-])c(O)c([N+](=O)[O-])c2)cc(OC)c1 [DNR-1, (E)-4-(3,5-dimethoxystyryl)-2,6-dinitrophenol]

NI-12a-COO-gluc formation (UGT1A8; COO-glucuronide): not produced | Ks (UGT1A8; NI-12a-O-gluc formation, USI model): 950 ± 449 µM | metabolites produced ([1]; donors HI34, HI36, HI40, and HI41): only one (the hydroxyl) metabolite | metabolites produced ([1]; remaining donors with activity): two (hydroxyl and carboxyl) metabolites | NI-12a-COO-gluc formation (UGT1A1; COO-glucuronide): too low to be assessed | NI-12a-O-gluc formation (UGT1A1; O-glucuronide): not produced | NI-12a-COO-gluc formation (UGT1A9; COO-glucuronide): not produced | Vmax (UGT1A9; NI-12a glucuronidation): 8.3 nm/mg protein/min | catalytic efficiency, ratio Vmax/Km (UGT1A9; NI-12a glucuronidation): 35 µL/min/mg | kinetic model (UGT1A9; NI-12a-O-gluc formation): Michaelis–Menten and M–M
SMILES: COc1ccc(/C=C(/C(=O)O)c2cc(OC)c(OC)c(OC)c2)cc1O [NI-12a, (E)-3-(3-hydroxy-4-methoxyphenyl)-2-(3,4,5-trimethoxyphenyl)acrylic acid]
kinetic model (UGT1A8; NI-12a-O-gluc formation): uncompetitive substrate inhibition and USI | glucuronidation activity ([1]; donors HI27, HI28, HI29, and HI54): failed to display glucuronidation activity | Vmax (UGT1A9; NI-12a-O-gluc formation): 8.3 nmol/mg/min and 8.3 ± 0.52 nmol/mg/min

NI-ST-05–N–O-gluc formation (UGT1A8; N–O-glucuronide): not produced | glucuronidation activity (glucuronide formed) (UGT2B17): inactive | metabolites produced ([1]; all other donors (than HI27, HI29, HI30)): one metabolite | kinetic model (UGT1A1; NI-ST-05–N–O-gluc formation, estimated based on an incomplete data set): M–M ^b | Vmax (UGT1A1; NI-ST-05–N–O-gluc formation, estimated based on an incomplete data set, assuming M–M kinetics): 0.21 ± 0.02 ^b nmol/mg/min | Km at 60 min (UGT1A9; human, pH 7.4): < 5 µM
SMILES: COc1ccc(C=Cc2cc(OC)cc(OC)c2/C=N/O)cc1 [NI-ST-05, (E)-2,4-dimethoxy-6-(4-methoxystyryl)benzaldehyde oxime]
glucuronidation activity ([1]; donors HI27, HI29, and HI30): failed to display glucuronidation activity | kinetic model (UGT1A9; NI-ST-05–N–O-gluc formation): did not fit any of the kinetic models tested

— article PMC4002122 (Chemical Research in Toxicology, 2014)
